Data: ChEMBL document CHEMBL1121881 (1981)

Tests used:
Type in all cases: functional
Mus musculus [1] = experiment: Compound was evaluated for the antimetrazole effect by administering through intravenous route at the pretreatment period of 10 min
Outline: (§1)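 Male CFLP outbred albino mice (19–21 g) dosed iv, 5–240 min before challenge. Vehicle: 5 mg compound in propylene glycol/Chremofor EL/distilled water (2:1:7 mL), diluted with distilled water. Metrazol (pentylenetetrazol) 125 mg/kg sc in distilled water. Mice counted protected if no tonic-extensor convulsions over 60 min of observation. ED50 and confidence limits by Litchfield–Wilcoxon.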

Mus musculus [2] = experiment: Compound was evaluated for the antimetrazole effect by administering through intravenous route at the pretreatment period of 120 min; outline: as §1
Mus musculus [3] = experiment: Compound was evaluated for the antimetrazole effect by administering through intravenous route at the pretreatment period of 20 min; outline: as §1
Mus musculus [4] = experiment: Compound was evaluated for the antimetrazole effect by administering through intravenous route at the pretreatment period of 240 min; outline: as §1
Mus musculus [5] = experiment: Compound was evaluated for the antimetrazole effect by administering through intravenous route at the pretreatment period of 5 min; outline: as §1
Mus musculus [6] = experiment: Compound was evaluated for the muscle relaxant effect by administering through intravenous route at the pretreatment period of 2400 min
Mus musculus [7] = experiment: Compound was evaluated for the muscle relaxant effect by administering through intravenous route at the pretreatment period of 5 min
Outline: (§2)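 Rotarod test in male CFLP mice (19–21 g) given compound iv 5–240 min beforehand, in propylene glycol/Chremofor EL/water vehicle diluted with distilled water. Mice were preselected and trained to stay 120 s on a 20 mm rod turning at 12 min⁻¹. Fallers were expressed as percentage of the dose group. ED50 by Litchfield–Wilcoxon.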

Mus musculus [8] = experiment: Ester brain level after 10 minutes of administration of 0.46 mg/kg in antimetrazole assay
Mus musculus [9] = experiment: Ester brain level after 120 minutes of administration of 0.32 mg/kg in antimetrazole assay
Mus musculus [10] = experiment: Ester brain level after 30 minutes of administration of 0.28 mg/kg in antimetrazole assay
Mus musculus [11] = experiment: Ester brain level after 30 minutes of administration of 2.82 mg/kg in muscle relaxant assay
Mus musculus [12] = experiment: Ester brain level after 5 minutes of administration of 1.07 mg/kg in antimetrazole assay
Mus musculus [13] = experiment: Compound was evaluated for the muscle relaxant effect by administering through intravenous route at the pretreatment period of 10 min; outline: as §2
Mus musculus [14] = experiment: Compound was evaluated for the muscle relaxant effect by administering through intravenous route at the pretreatment period of 120 min; outline: as §2
Mus musculus [15] = experiment: Compound was evaluated for the muscle relaxant effect by administering through intravenous route at the pretreatment period of 20 min; outline: as §2
Mus musculus [16] = experiment: Oxazepam brain level after 120 minutes of administration of 0.32 mg/kg in antimetrazole assay
Mus musculus [17] = experiment: Oxazepam brain level after 30 minutes of administration of 0.28 mg/kg in antimetrazole assay
Mus musculus [18] = experiment: Oxazepam brain level after 30 minutes of administration of 2.82 mg/kg in muscle relaxant assay
Mus musculus [19] = experiment: Oxazepam brain level after 5 minutes of administration of 0.96 mg/kg in muscle relaxant assay
Mus musculus [20] = experiment: Oxazepam brain level after 5 minutes of administration of 1.07 mg/kg in antimetrazole assay
Mus musculus [21] = experiment: Oxazepam brain level after 10 minutes of administration of 0.46 mg/kg in antimetrazole assay
Mus musculus [22] = experiment: Ester brain level after 5 minutes of administration of 0.96 mg/kg in muscle relaxant assay
Mus musculus [23] = experiment: Compound was evaluated for the antimetrazole effect by administering through intravenous route at the pretreatment period 240 min; outline: as §1
Mus musculus [24] = experiment: Compound was evaluated for the muscle relaxant effect by administering through intravenous route at the pretreatment period of 240 min; outline: as §2

| Structure (SMILES) | ED50 (Mus musculus [1]) | ED50 (Mus musculus [2]) | ED50 (Mus musculus [3]) | ED50 (Mus musculus [4]) | ED50 (Mus musculus [5]) | ED50 (Mus musculus [7]) | ED50 (Mus musculus [13]) | ED50 (Mus musculus [14]) | ED50 (Mus musculus [15]) | ED50 (Mus musculus [24]) | also measured |
| --- | --- | --- | --- | --- | --- | --- | --- | --- | --- | --- | --- |
| CCC(CC)C(=O)OC1N=C(c2ccccc2)c2cc(Cl)ccc2NC1=O (stereo not given) | 0.46 mg/kg | 0.32 mg/kg | 0.31 mg/kg | 1.97 mg/kg | 1.07 mg/kg | 0.95 mg/kg | 0.61 mg/kg | 4.7 mg/kg | 0.36 mg/kg | – | ED50 (Mus musculus [6]): 9.1 mg/kg; Brain level (Mus musculus [8]): 383 pM/g; Brain level (Mus musculus [9]): 95 pM/g; Brain level (Mus musculus [10]): 187 pM/g; Brain level (Mus musculus [11]): 1820 pM/g; Brain level (Mus musculus [12]): 1250 pM/g; Brain level (Mus musculus [16]): 344 pM/g; Brain level (Mus musculus [17]): 286 pM/g; Brain level (Mus musculus [18]): 5160 pM/g; Brain level (Mus musculus [19]): 480 pM/g; Brain level (Mus musculus [20]): 374 pM/g; Brain level (Mus musculus [21]): 339 pM/g; Brain level (Mus musculus [22]): 1440 pM/g |
| CC(=O)OC1N=C(c2ccccc2)c2cc(Cl)ccc2NC1=O (stereo not given) | – | 0.47 mg/kg | – | – | – | – | – | 2.6 mg/kg | – | 4.8 mg/kg | ED50 (Mus musculus [23]): 1.17 mg/kg |
| O=C1Nc2ccc(Cl)cc2C(c2ccccc2)=NC1O (stereo not given) [OXAZEPAM] | 0.16 mg/kg | 0.49 mg/kg | 0.21 mg/kg | 0.62 mg/kg | 0.18 mg/kg | 0.96 mg/kg | 0.86 mg/kg | 2.4 mg/kg | 0.8 mg/kg | 6.6 mg/kg | – |
| CC(C)(C)C(=O)OC1N=C(c2ccccc2)c2cc(Cl)ccc2NC1=O (stereo not given) [PIVOXAZEPAM] | – | 0.61 mg/kg | – | 0.8 mg/kg | – | – | – | 5.6 mg/kg | – | 9 mg/kg | – |
